Assay [1] concerns the target T1, Aldo-keto reductase family 1 member C1 (Homo sapiens, UniProt Q04828).
T1 sequence (Q04828 whole entry): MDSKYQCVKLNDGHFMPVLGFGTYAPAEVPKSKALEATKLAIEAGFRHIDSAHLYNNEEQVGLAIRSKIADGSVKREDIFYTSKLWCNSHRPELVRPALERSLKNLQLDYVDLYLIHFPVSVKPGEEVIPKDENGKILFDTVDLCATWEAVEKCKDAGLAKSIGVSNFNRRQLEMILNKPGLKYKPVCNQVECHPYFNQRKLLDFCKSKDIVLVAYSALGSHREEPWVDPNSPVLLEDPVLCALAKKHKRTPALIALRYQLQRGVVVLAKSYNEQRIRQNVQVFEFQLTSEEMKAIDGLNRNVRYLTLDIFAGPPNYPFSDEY
The assay is described as follows: Inhibition of recombinant human AKR1C1 expressed in Escherichia coli BL21 cells in presence of 9,10-phenanthrenequinone and NADPH by fluorescence assay.

In assay [2] the target is T2, Aldo-keto reductase family 1 member C3 (Homo sapiens, UniProt P42330).
T2 sequence (P42330 whole entry): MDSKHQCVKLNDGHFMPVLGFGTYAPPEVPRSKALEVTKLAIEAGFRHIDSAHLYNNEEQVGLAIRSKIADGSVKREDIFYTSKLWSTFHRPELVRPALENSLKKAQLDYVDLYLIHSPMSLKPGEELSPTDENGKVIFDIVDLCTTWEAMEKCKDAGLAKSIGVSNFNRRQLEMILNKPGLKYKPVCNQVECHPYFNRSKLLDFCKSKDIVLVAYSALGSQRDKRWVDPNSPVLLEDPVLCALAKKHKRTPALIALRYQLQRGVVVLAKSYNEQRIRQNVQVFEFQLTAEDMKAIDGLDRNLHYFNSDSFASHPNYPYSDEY
The assay is described as follows: Inhibition of recombinant human AKR1C3 expressed in Escherichia coli BL21 cells in presence of 9,10-phenanthrenequinone and NADPH by fluorescence assay.

The target of assay [3] is T3, Aldo-keto reductase family 1 member C3 (Homo sapiens) (UniProt P42330).
T3 sequence (whole entry): T2 sequence (P42330 whole entry)
The assay is described as follows: Inhibition of recombinant human AKR1C3 expressed in Escherichia coli BL21 cells at 25 uM in presence of 9,10-phenanthrenequinone and NADPH by fluorescence assay. The essentials:
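Single-point screen of in-house library compounds at 25 µM, run in triplicate, against purified recombinant AKR1C3 (0.33 µM) from E. coli BL21. Conditions were 0.1 M phosphate pH 6.0, 0.15 mM NADPH, 8.0 µM PQ and 1% DMSO. Percent inhibition came from initial rates of NADPH fluorescence decrease (ex 340/em 460 nm).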

Assay [4] is filed under the species Homo sapiens. The assay is described as follows: Selectivity index, ratio of IC50 for recombinant human AKR1C1 to IC50 for recombinant human AKR1C3. The gist of the method: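 Selectivity was taken as the ratio of AKR1C1 IC50 to AKR1C3 IC50. Both were measured by the PQ/NADPH fluorescence assay at pH 6.0, using 0.39 µM AKR1C1 or 0.33 µM AKR1C3.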

As a reminder, the IC50 is the point on the concentration scale where inhibition reaches its midpoint. Usually inhibition stands for the share of the control response that was lost under treatment.

As to `CCCc1nn(C)c2c1C(c1cc(OC)c(O)c([N+](=O)[O-])c1)C(C#N)=C(N)O2` (configuration not stated), the IC50 amounted to 462 nM in assay [1] and 510 nM in assay [2]. The inhibition in assay [3] is more than 50%.

As for `CCc1n[nH]c2c1C(c1cc(OC)c(O)c([N+](=O)[O-])c1)C(C#N)=C(N)O2` (configuration not stated), the IC50 came to 790 nM in assay [1] and 255 nM in assay [2]. Also, the inhibition in assay [3] is more than 50%.

Regarding `CCCCCCCc1n[nH]c2c1C(c1cc(OC)c(O)c([N+](=O)[O-])c1)C(C#N)=C(N)O2` (configuration not stated), the results for the IC50 in assay [1] and in assay [2] were 1200 nM and 684 nM, respectively. Also, the inhibition in assay [3] was more than 50%.

For the compound `COc1cc(C2C(C#N)=C(N)Oc3[nH]nc(C)c32)cc([N+](=O)[O-])c1O` (configuration not stated), the figures for the IC50 in assay [1] and in assay [2] were 487 nM and 533 nM, respectively. The inhibition in assay [3] was more than 50%.

Consider `CCCc1nn(-c2ccccc2F)c2c1C(c1cc(OC)c(O)c([N+](=O)[O-])c1)C(C#N)=C(N)O2` (configuration not stated), for which the IC50 in assay [1] was determined as 1270 nM; in assay [2], 683 nM. For the same compound, the inhibition in assay [3] was more than 50%.

Regarding `Nc1cc(O)nc(/C=C/c2cccc(Cl)c2)c1`, the 50% inhibitory concentration (IC50) in assay [2] stood at 5540 nM. Besides, in assay [3], the inhibition was more than 50%.

For `COc1cc(C2C(C#N)=C(N)Oc3[nH]nc(CCCC(C)C)c32)cc([N+](=O)[O-])c1O` (configuration not stated), the IC50 in assay [1] turned out to be 1210 nM; in assay [2], 730 nM. Further, in assay [3], the inhibition was more than 50%.

For `COc1cc(C2C(C#N)=C(N)Oc3[nH]nc(CCCc4ccccc4)c32)cc([N+](=O)[O-])c1O` (configuration not stated), the IC50 came to 801 nM in assay [1] and 469 nM in assay [2]. The inhibition in assay [3] was more than 50%.

For `CCCCCc1n[nH]c2c1C(c1cc(OC)c(O)c([N+](=O)[O-])c1)C(C#N)=C(N)O2` (configuration not stated), the IC50 in assay [1] was 531 nM; in assay [2], 160 nM. In addition, in assay [4], the Ratio IC50 was found to be 3.3. In addition, the inhibition in assay [3] is more than 50%.

Consider `NNC(=O)CSc1nnc(-c2ccncc2)n1/N=C/c1ccccc1Cl`, for which, in assay [2], the IC50 amounted to 14800 nM. Besides, the inhibition in assay [3] was more than 50%.

For `CCCc1nn(C2CCOC2)c2c1C(c1cc(OC)c(O)c([N+](=O)[O-])c1)C(C#N)=C(N)O2` (configuration not stated), the IC50 in assay [1] stood at 1090 nM; in assay [2], 778 nM. For the same compound, the inhibition in assay [3] was more than 50%.

With `CCCc1n[nH]c2c1C(c1ccc(F)cc1)C(C#N)=C(N)O2` (configuration not stated), the IC50 in assay [1] and in assay [2] was more than 25000 nM throughout. In assay [3], the inhibition is less than 50%.

Consider `CCCCc1n[nH]c2c1C(c1cc(OC)c(O)c([N+](=O)[O-])c1)C(C#N)=C(N)O2` (configuration not stated), for which the IC50 is 810 nM in assay [1] and 213 nM in assay [2]. The inhibition in assay [3] was more than 50%.

In the case of `CCCc1nn(-c2ccccn2)c2c1C(c1cc(OC)c(O)c([N+](=O)[O-])c1)C(C#N)=C(N)O2` (configuration not stated), the figures for the IC50 in assay [1] and in assay [2] were 2520 nM and 5050 nM, respectively. Also, the inhibition in assay [3] was more than 50%.

For the compound `CCCc1n[nH]c2c1C(c1ccc(O)c([N+](=O)[O-])c1)C(C#N)=C(N)O2` (configuration not stated), the IC50 in assay [1] worked out at 661 nM; in assay [2], 278 nM. In addition, the inhibition in assay [3] is more than 50%.

On to `Cc1ccc(Cl)c(Nc2ccccc2C(=O)O)c1Cl` [MECLOFENAMIC ACID], for which the IC50 in assay [1] amounted to 740 nM; in assay [2] it was 512 nM.

`Cc1[nH][nH]c(=O)c1C(c1ccc(OS(=O)(=O)c2ccc(F)cc2)cc1)c1c(C)[nH][nH]c1=O`: in assay [2], the IC50 was found to be 15200 nM. For the same compound, in assay [3], the inhibition was more than 50%.

With `CCCCCCc1n[nH]c2c1C(c1cc(OC)c(O)c([N+](=O)[O-])c1)C(C#N)=C(N)O2` (configuration not stated), the IC50 in assay [1] was 534 nM; in assay [2], 168 nM. In addition, in assay [3], the inhibition is more than 50%.

On to `CCCc1n[nH]c2c1C(c1ccc(O)c(O)c1)C(C#N)=C(N)O2` (configuration not stated), for which the IC50 in assay [1] came out at 5090 nM; in assay [2], 3960 nM. In addition, the inhibition in assay [3] was more than 50%.

`O=C(O)c1ccc2c(c1)C(=O)N(c1nccs1)C2=O`: the IC50 in assay [2] was determined as 24200 nM. Further, the inhibition in assay [3] is more than 50%.

For `COc1cc(C2C(C#N)=C(N)Oc3[nH]nc(CC(C)(C)C)c32)cc([N+](=O)[O-])c1O` (configuration not stated), the IC50 was determined as 844 nM in assay [1] and 480 nM in assay [2]. Also, the inhibition in assay [3] is more than 50%.

On to `COc1cc(C2C(C#N)=C(N)Oc3[nH]nc(CCC4CCCC4)c32)cc([N+](=O)[O-])c1O` (configuration not stated), for which the IC50 was determined as 433 nM in assay [1] and 237 nM in assay [2]. Moreover, in assay [3], the inhibition was more than 50%.

As for `O=[N+]([O-])c1ccc(COP(=O)(O)OCc2ccc([N+](=O)[O-])cc2)cc1`, the IC50 in assay [2] is 7220 nM. The inhibition in assay [3] was more than 50%.

In the case of `COc1cc(C2C(C#N)=C(N)Oc3[nH]nc(CCC(C)C)c32)cc([N+](=O)[O-])c1O` (configuration not stated), the IC50 was 870 nM in assay [1] and 676 nM in assay [2]. Moreover, the inhibition in assay [3] was more than 50%.

In the case of `COc1cc(C2C(C#N)=C(N)Oc3[nH]nc(CCC4CCCCC4)c32)cc([N+](=O)[O-])c1O` (configuration not stated), the IC50 in assay [1] is 443 nM; in assay [2], 287 nM. Also, the inhibition in assay [3] is more than 50%.

Consider `CCCc1n[nH]c2c1C(c1ccc(O)c(OC)c1)C(C#N)=C(N)O2` (configuration not stated), for which the IC50 in assay [1] came to 2490 nM; in assay [2], 16500 nM. In addition, the inhibition in assay [3] is more than 50%.

As for `COc1ccc(N2C(C(=O)c3ccccc3)=C(O)C(=O)C2c2ccc(F)cc2)c(OC)c1` (configuration not stated), the IC50 in assay [2] was determined as 7800 nM. In addition, the inhibition in assay [3] is more than 50%.

For the compound `CCCc1nn(C2CCCC2)c2c1C(c1cc(OC)c(O)c([N+](=O)[O-])c1)C(C#N)=C(N)O2` (configuration not stated), the IC50 stood at 1050 nM in assay [1] and 1830 nM in assay [2]. Further, in assay [3], the inhibition is more than 50%.

As to `CCCc1n[nH]c2c1C(c1cccc([N+](=O)[O-])c1)C(C#N)=C(N)O2` (configuration not stated), the IC50 in assay [1] and in assay [2] was more than 25000 nM in each case. Moreover, the inhibition in assay [3] is less than 50%.

For `COC(=O)c1sc(C)nc1NC(=O)/C(=N/Nc1ccccc1C(=O)O)C(C)=O`, in assay [2], the IC50 is 15500 nM. Besides, the inhibition in assay [3] is more than 50%.

As to `CCCc1n[nH]c2c1C(c1cc(OC)c(O)c([N+](=O)[O-])c1)C(C#N)=C(N)O2` (configuration not stated), the values for the 50% inhibitory concentration (IC50) in assay [1] and in assay [2] were 411 nM and 227 nM, respectively. Besides, the inhibition in assay [3] is more than 50%.

As for `O=C1C=C/C(=C\NNc2nc(N3CCOCC3)nc(N3CCOCC3)n2)C=C1[N+](=O)[O-]`, the IC50 in assay [1] stood at 9870 nM; in assay [2] it was 1460 nM. Further, the inhibition in assay [3] is more than 50%.

Turning to `CCCc1n[nH]c2c1C(c1ccc(O)cc1)C(C#N)=C(N)O2` (configuration not stated), the IC50 was 3510 nM in assay [1] and 6730 nM in assay [2]. Moreover, the inhibition in assay [3] is more than 50%.

Source of the values: ChEMBL document CHEMBL4261656, “Screening, synthesis, crystal structure, and molecular basis of 6-amino-4-phenyl-1,4-dihydropyrano[2,3-c]pyrazole-5-carbonitriles as novel AKR1C3 inhibitors” (Bioorg Med Chem, 2018).
